Test [1] has as its target T1, Hexokinase-1 (Rattus norvegicus) (UniProt P05708).
T1 sequence (whole entry): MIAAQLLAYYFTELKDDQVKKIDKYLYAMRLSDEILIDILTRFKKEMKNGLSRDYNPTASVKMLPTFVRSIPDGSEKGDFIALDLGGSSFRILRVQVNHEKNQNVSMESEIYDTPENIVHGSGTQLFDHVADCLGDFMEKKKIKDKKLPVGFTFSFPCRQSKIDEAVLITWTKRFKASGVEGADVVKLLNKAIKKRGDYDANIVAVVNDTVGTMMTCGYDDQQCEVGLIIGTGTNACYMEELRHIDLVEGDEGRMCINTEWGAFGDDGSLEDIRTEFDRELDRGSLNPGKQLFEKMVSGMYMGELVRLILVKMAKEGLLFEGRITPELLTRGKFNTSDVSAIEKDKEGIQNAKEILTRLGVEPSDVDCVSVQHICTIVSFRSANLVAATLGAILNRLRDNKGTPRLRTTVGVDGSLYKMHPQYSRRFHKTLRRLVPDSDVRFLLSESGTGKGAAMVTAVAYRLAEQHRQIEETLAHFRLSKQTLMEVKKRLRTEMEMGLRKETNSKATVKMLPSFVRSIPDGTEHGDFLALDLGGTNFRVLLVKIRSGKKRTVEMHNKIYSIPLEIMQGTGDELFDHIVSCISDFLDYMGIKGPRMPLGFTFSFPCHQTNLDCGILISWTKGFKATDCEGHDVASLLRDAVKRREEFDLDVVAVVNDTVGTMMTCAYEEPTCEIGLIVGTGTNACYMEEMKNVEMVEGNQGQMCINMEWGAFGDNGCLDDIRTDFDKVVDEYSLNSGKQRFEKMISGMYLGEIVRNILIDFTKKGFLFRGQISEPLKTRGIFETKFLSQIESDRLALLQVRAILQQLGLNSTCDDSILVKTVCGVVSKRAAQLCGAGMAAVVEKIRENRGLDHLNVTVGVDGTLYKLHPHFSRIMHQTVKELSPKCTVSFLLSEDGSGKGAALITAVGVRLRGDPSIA
As to the kind of experiment: Time dependent inhibition of Hexokinase type I activity after 6 h, at 22 degrees celsius, at 5 mM compound.

Test [2] in a line: Tested for the velocity of 2.8 mM compound relative to that of 2.8 mM MgATP in the assay. In a few lines:
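E. coli TK substrate test. 0.5 h after adding inhibitor, the mixture was diluted to 2.8 mM derivative in thymidine assay medium without ATP and with 1.42 mM MnCl2. Incubated 15 min at 37 °C, in the linear range. [14C]TMP formed was compared with that from 2.8 mM ATP under the same conditions.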

The subject of test [3] is Saccharomyces cerevisiae. As to the kind of experiment: Compound was tested for time dependent inhibition of hexokinase activity after 6 hr, at 22 degrees celsius, with 5 mM ATP derivative in yeast hexokinase.
The target of test [4] is Thymidine kinase (Escherichia coli) (UniProt P23331). Nature of the test: Compound was tested for the loss of thymidine kinase activity from Escherichia coli after 6 hr at 0 degrees C at 10 mM.
For test [5], the target named is T2, Hexokinase-3 (Rattus norvegicus) (UniProt P27926).
T2 sequence (whole entry): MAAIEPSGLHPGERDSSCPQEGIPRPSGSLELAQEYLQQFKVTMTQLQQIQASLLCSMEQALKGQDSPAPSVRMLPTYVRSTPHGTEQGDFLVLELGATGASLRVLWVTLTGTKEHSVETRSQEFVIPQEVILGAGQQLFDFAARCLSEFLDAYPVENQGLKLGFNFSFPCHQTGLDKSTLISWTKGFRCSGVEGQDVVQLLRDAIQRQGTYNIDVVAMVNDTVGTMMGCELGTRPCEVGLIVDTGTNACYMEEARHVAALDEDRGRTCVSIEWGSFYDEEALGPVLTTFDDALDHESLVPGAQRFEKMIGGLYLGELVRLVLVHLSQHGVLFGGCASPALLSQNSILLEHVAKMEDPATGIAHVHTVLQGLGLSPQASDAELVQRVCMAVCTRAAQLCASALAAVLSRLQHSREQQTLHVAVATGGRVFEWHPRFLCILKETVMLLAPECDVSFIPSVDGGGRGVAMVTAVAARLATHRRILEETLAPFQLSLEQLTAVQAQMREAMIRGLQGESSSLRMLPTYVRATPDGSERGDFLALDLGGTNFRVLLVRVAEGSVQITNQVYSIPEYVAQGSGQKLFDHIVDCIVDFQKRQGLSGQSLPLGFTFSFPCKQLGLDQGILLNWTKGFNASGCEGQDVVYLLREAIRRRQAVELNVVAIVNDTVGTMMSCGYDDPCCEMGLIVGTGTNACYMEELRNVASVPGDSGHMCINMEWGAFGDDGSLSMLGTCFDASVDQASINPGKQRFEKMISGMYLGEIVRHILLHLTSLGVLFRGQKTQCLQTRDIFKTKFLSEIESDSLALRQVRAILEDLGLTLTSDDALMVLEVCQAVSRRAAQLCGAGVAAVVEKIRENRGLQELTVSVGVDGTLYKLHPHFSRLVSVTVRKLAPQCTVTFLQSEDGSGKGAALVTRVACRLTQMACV
As to the kind of experiment: Substrate activity for rat hexokinase III as 1:1 Mg complex at 5.0 mM. In a few lines:
(§1)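 Hexokinase activity read at 22 °C as A340 change, coupled to glucose-6-phosphate dehydrogenase, in 0.05 M Tris-HCl pH 7.6 with 6.6 mM MgCl2, 10 mM α-D-glucose and 0.93 mM NADP. Donor was 5.0 mM MgATP derivative (1:1 Mg complex) in place of ATP. Yeast HK was isoelectric-focused. Rat HK I and III came from electrofocused liver extract, HK II from dialysed muscle extract.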

Test [6] has as its target T1, Hexokinase-1 (Rattus norvegicus). As to the kind of experiment: Substrate activity for rat hexokinase I as 1:1 Mg complex at 5.0 mM. In a few lines: as §1
Test [7] concerns the target T2, Hexokinase-3 (Rattus norvegicus). Nature of the test: Time dependent inhibition of Hexokinase type III activity after 6 h, at 22 degrees celsius, at 5 mM.
Test [8] deals with T3, Hexokinase-2 (Rattus norvegicus) (UniProt P27881).
T3 sequence (whole entry): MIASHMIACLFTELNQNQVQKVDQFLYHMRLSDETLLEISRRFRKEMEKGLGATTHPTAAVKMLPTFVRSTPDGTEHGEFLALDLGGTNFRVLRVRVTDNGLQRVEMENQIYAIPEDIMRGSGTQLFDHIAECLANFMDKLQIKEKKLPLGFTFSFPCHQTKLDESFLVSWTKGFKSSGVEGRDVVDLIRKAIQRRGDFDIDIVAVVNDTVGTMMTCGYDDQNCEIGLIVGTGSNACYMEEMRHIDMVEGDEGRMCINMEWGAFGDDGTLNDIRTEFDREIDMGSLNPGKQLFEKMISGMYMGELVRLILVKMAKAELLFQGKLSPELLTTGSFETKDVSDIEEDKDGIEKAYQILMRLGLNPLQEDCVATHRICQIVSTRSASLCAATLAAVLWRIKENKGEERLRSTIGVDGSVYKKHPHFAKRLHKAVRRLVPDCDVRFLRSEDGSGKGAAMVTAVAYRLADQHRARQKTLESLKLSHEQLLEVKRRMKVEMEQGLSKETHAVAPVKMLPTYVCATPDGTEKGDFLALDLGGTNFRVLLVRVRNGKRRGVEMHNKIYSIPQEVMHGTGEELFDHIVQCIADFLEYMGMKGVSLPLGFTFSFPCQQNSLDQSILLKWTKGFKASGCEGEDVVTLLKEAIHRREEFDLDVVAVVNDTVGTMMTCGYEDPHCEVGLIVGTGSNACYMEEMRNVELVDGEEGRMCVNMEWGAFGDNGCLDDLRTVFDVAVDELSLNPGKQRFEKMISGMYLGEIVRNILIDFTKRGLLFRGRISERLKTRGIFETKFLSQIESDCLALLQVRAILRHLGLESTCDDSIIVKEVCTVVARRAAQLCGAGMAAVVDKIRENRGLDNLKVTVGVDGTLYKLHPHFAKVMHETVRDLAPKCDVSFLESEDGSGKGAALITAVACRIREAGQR
Nature of the test: Time dependent inhibition of hexokinase 2 activity after 6 h, at 5 mM compound.

In test [9] the test system is Saccharomyces cerevisiae. As to the kind of experiment: Substrate activity against yeast hexokinase as 1:1 Mg complexes at 5.0 mM. In outline:
as §1

Test [10] concerns the target T3, Hexokinase-2 (Rattus norvegicus). As to the kind of experiment: Substrate activity against Rat hexokinase II as 1:1 Mg complex at 5.0 mM. In a few lines: as §1
Test [11] concerns the target Thymidine kinase (Escherichia coli) (UniProt P23331). Nature of the test: Compound was tested for the initial inhibition of thymidine kinase by 1.4 mM compound in the presence of 5.7 mM ATP.
Test [12] is described as follows: Substrate concentration for half maximal velocity was reported for yeast hexokinase. In a few lines:
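Coupled glucose-6-phosphate dehydrogenase/NADP assay: A340 rate at 22 °C in 0.05 M Tris-HCl pH 7.6 with 6.6 mM MgCl2, 10 mM α-D-glucose and 0.93 mM NADP, nucleotide varied. KM was taken from linear double-reciprocal plots. Rat HK I and III came from electrofocused, dialysed liver extract, HK II from dialysed muscle extract, and yeast HK was isoelectric-focused.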

Test [13] in a line: Compound was tested for substrate constants with yeast hexokinase. Maximal velocity Vmax was reported. In outline:
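Hexokinase KM and Vmax taken from linear double-reciprocal plots of initial velocity vs. nucleotide level. Assays at 22 °C, coupled to glucose-6-phosphate dehydrogenase (A340), in 0.05 M Tris-HCl pH 7.6 with 6.6 mM MgCl2, 10 mM glucose and 0.93 mM NADP. Yeast HK was isoelectric-focused. Rat HK I and III came from liver, HK II from muscle (male Sprague-Dawley).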

Test [14] addresses Thymidine kinase (Escherichia coli) (UniProt P23331). Nature of the test: Compound was tested for the initial inhibition of thymidine kinase by 1.4 mM compound in the presence of 5.7 mM ATP in Escherichia coli.
For test [15], the system named is Saccharomyces cerevisiae. Nature of the test: Time dependent inhibition of hexokinase activity after 6 hr, at 22 degrees celsius, with 5 mM ATP derivative in yeast.
The target in test [16] is Thymidine kinase (Escherichia coli) (UniProt P23331). As to the kind of experiment: Compound was tested for the lose of thymidine kinase activity after 6 h, at 0 degrees celsius, with 10 mM ATP derivative. values were expressed in percent.
Test [17] relates to Saccharomyces cerevisiae. Nature of the test: Compound was tested for time dependent inhibition of hexokinase activity after 6 h at 22 degrees celsius, with 5 mM compound in yeast hexokinase.
Test [18] concerns the target Thymidine kinase (Escherichia coli) (UniProt P23331). Nature of the test: Compound was tested for the lose of thymidine kinase activity after 6 hr, at 0 degrees celsius, with 10 mM ATP derivative. values were expressed in percent.
The target of test [19] is T2, Hexokinase-3 (Rattus norvegicus). As to the kind of experiment: Time dependent inhibition of Hexokinase type III activity after 6 hr, at 22 degrees celsius, at 5 mM compound.

Sequence of Thymidine kinase (Escherichia coli) (P23331 whole entry, looked up): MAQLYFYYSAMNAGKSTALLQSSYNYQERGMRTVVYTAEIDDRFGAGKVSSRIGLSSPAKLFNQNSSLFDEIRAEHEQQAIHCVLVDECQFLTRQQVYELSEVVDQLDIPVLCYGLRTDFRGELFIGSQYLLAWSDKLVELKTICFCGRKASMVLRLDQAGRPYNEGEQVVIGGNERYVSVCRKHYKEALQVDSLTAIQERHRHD

By inhibition is commonly meant the change of the read-out against control, counted positive when it falls. Consider `O=C(CI)NCCCCCC(=O)NCCCCCCNc1ncnc2c1ncn2[C@@H]1O[C@H](COP(=O)(O)OP(=O)(O)OP(=O)(O)O)[C@@H](O)[C@H]1O`, for which the inhibition in test [1] stood at 0%; in [3] it was 0%; in [4], 0%; in [7], 0%; in test [8] it was 0%; in test [11], 8%. In test [2], this compound displayed a Velocity of 37%. Further, the Relative velocity is 1.37 in test [5], 1.25 in test [6], 1.02 in [9] and 0.63 in test [10].
The term Km denotes the substrate concentration at which the rate is half of its maximum. Regarding `CN(CCCCN(C)c1ncnc2c1ncn2[C@@H]1O[C@H](COP(=O)(O)OP(=O)(O)OP(=O)(O)O)[C@@H](O)[C@H]1O)C(=O)CCCCCNC(=O)OCc1ccccc1`, the Michaelis-Menten constant (Km) in test [12] is 300 µM. Further, in test [13], the Vmax turned out to be 75%.
With `O=C(CI)NCCCCCCCNc1ncnc2c1ncn2[C@@H]1O[C@H](COP(=O)(O)OP(=O)(O)OP(=O)(O)O)[C@@H](O)[C@H]1O`, the inhibition in [1] came to 20%; in test [14], 10%; in [7] it was 20%; in [8], 30%; in test [15], 22%; in [16], 0%. Further, the Velocity in test [2] was determined as 38%.
In the case of `NC(=O)CI.Nc1ncnc2c1ncn2[C@@H]1O[C@H](COP(=O)(O)OP(=O)(O)OP(=O)(O)O)[C@@H](O)[C@H]1O`, the inhibition in test [1] was determined as 5%; in test [7] it was 0%; in test [8], 7%; in test [17], 0%.
As for `CN(CCCCCCN(C)c1ncnc2c1ncn2[C@@H]1O[C@H](COP(=O)(O)OP(=O)(O)OP(=O)(O)O)[C@@H](O)[C@H]1O)C(=O)CCCCCCNC(=O)CI`, the inhibition in test [1] turned out to be 0%; in [18], 0%; in test [3], 0%; in [14], 16%; in test [8] it was 0%. Also, the Velocity in test [2] was 57%. Further, the Relative velocity in test [5] is 2.06; in test [6], 1.66; in [9] it was 0.94; in [10], 0.85.
The compound `O=C(CI)NCCCCCNc1ncnc2c1ncn2[C@@H]1O[C@H](COP(=O)(O)OP(=O)(O)OP(=O)(O)O)[C@@H](O)[C@H]1O` came in with a Velocity in [2] of 13%. Besides, the inhibition stood at 0% in test [19], 0% in test [4], 0% in test [15] and 26% in test [11]. Moreover, the Relative velocity in test [5] is 1.31; in [6] it was 0.92; in [9], 0.75; in test [10], 0.6.

The record behind these values is ChEMBL document CHEMBL1122206, “Use of adenine nucleotide derivatives to assess the potential of exo-active-site-directed reagents as species- or isozyme-specific enzyme inactivators. 5. Interactions of adenosine 5'-triphosphate derivatives with rat pyruvate kinases, Escherichia coli thymidine kinase, and yeast and rat …” (1982).
